An excerpt weighted towards active compounds, which were near 1.5% of everything screened.
V1aR counter: agonists of human V1a receptor, primary screen, counter-screen for OXTR agonist project, fluorescence, CHO-V1R cells; Fluo-8 calcium fluorescence, agonist mode; 0% DMSO, 100% 3 nM vasopressin; AID 2797, 2010; hit rate 0.25% among 320,000; activation, % at 3 µM;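 active means activation above the mean activation of all tested compounds plus 3 SD, per screening run, cut at about 20% in these data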;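 further: signal is peak over basal fluorescence ratio across a 100 second FLIPR read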
OXTR potentiate: human OXTR potentiators, primary screen, fluorescence, CHO-OTR cells, Fluo-8 calcium. Oxytocin receptor (Homo sapiens), P30559. Fluo-8 calcium fluorescence, potentiator mode; 0% = oxytocin EC15, 100% = EC100. activation, % at 3 µM. hit rate 0.061% among 320,000. AID 2445, 2010;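 active means activation above that plate's cutoff, the mean activation of tested compounds plus 3 SD, cut at about 6.6% in these data, passing the limit was not always enough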;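 further: 100% uses oxytocin at 75 nM as the full agonist control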
Target sequence (P30559 whole entry, looked up): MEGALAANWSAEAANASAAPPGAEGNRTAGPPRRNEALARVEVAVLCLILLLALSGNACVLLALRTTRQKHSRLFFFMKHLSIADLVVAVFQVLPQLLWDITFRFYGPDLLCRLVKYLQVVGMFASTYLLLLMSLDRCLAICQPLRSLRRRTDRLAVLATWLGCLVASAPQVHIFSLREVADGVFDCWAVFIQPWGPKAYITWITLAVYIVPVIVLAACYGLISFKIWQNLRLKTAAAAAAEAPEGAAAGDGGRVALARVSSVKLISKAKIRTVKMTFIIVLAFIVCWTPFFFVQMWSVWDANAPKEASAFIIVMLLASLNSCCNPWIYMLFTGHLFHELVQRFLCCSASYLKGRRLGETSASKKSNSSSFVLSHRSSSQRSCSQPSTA
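Measured by – Fluo-8 calcium dye fluorescence · Test system – human OTR in CHO cells · Dosing – one concentration, 3.0 µM compound · Controls – EC15 oxytocin alone as 0%, 75 nM oxytocin as 100% · Evaluation – normalized max/min fluorescence ratio, % activation · Timing – 6 min pre-incubation, 100 s read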
CHRM4 antagonist: human M4 muscarinic receptor antagonists, primary screen, CHO cells, Fluo-8 calcium fluorescence; Muscarinic acetylcholine receptor M4 (Homo sapiens), P08173; CHO-hM4 cells, ACh EC80; inhibition, % at 3 µM; hit rate 0.73% among 360,000; AID 624125, 2012;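 active means inhibition above its plate's cutoff, the mean inhibition of sample wells plus 3 SD, cut at about 27% in these data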;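 further: 0% = acetylcholine EC80 with DMSO and 100% = DMSO without agonist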
CHRM4 PAM: human M4 muscarinic receptor positive allosteric modulators, primary screen, CHO-K1 cells, Fluo-8 calcium fluorescence | activation, % at 3 µM | hit rate 0.4% among 360,000 | CHO-K1 hM4/Gqi5, ACh EC20; 0% = ACh EC20, 100% = maximal ACh | Muscarinic acetylcholine receptor M4 (Homo sapiens), P08173 | AID 624126, 2012;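 active means activation above its plate's cutoff, the mean activation of sample wells plus 3 SD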
OXTR agonist: human OXTR agonists, primary screen, fluorescence, CHO-OTR cells, Fluo-8 calcium; hit rate 0.32% among 320,000; AID 2435, 2010; Fluo-8 calcium fluorescence; normalized: DMSO 0%, oxytocin 100%; activation, % at 3 µM;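 active means activation above the mean of all tested compounds plus 3 SD, cutoff set per screening run, cut at about 20% in these data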;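 further: peak over basal fluorescence ratio from a 100 s FLIPR kinetic read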
M4 ag: human M4 muscarinic receptor agonists, primary screen, CHO-K1 cells, Fluo-8 calcium fluorescence | CHO-K1 hM4/Gqi5; vehicle 0%, full acetylcholine response 100% | hit rate 0.14% among 360,000 | activation, % at 3 µM | Muscarinic acetylcholine receptor M4 (Homo sapiens), P08173;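 active means activation above the run mean over all test wells plus 3 SD, cut at about 32% in these data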;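 further: peak over basal fluorescence ratio per well then scaled between controls; 0% = DMSO wells and 100% = acetylcholine at EC100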
OXTR agonist cf: human OXTR agonists, confirmation, fluorescence, CHO-OTR cells, triplicate | shares compounds with OXTR agonist | Fluo-8 calcium fluorescence, agonist | activation, % at 3 µM | hit rate 20% among 390 | AID 434963, 2010;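 active means mean activation above about 20% derived from the earlier single-dose screen, limit read from the data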;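 further: peak over minimum fluorescence ratio per well during a 100 second FLIPR read; 0% = DMSO alone and 100% = oxytocin high control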
V1aR counter 3x: V1a receptor agonists, calcium signal, counter-screen for OXTR agonist project, triplicate, fluorescence, CHO-V1R cells. shares compounds with OXTR agonist. Fluo-8 calcium fluorescence. activation, % at 3 µM. hit rate 10% among 390. AID 434991, 2010;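 active means mean activation over triplicate exceeds the hit threshold set in the earlier primary screen, cut at about 20% in these data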;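 further: peak over basal fluorescence ratio within a 100 second read; 0% = DMSO alone and 100% = 3 nM vasopressin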
Numbers without * were called inactive; · = no result shown.

SMILES | V1aR counter | OXTR potentiate | CHRM4 antagonist | CHRM4 PAM | OXTR agonist | M4 ag | OXTR agonist cf | V1aR counter 3x
CC(C(=O)Nc1ccc2c(c1)OCO2)c1ccc([N+](=O)[O-])cc1 (stereo unspecified) | 19 | -17 | 0 | -1 | 20* | 13 | 22* | 18
Cc1cc(C)nc(/N=C(\N)Nc2ccc(S(N)(=O)=O)cc2)n1 | 0 | -12 | 1 | -7 | 0 | 1 | · | ·
CN(CCCN1c2ccccc2CCc2ccccc21)CC(=O)c1ccc(Cl)cc1 | -1 | -8 | · | · | -1 | · | · | ·
COc1ccccc1C(=O)NNC(=S)NC(=O)c1ccco1 | 14 | -6 | 8 | -1 | 24* | 6 | 3 | 7
CC(=O)Nc1ccc(N/C(N)=N/c2nc(C)cc(C)n2)cc1 | 1 | -8 | 1 | -6 | 0 | 0 | · | ·
Cc1ccc(C(=O)N2CC(=O)NC(=O)C2)cc1 | 0 | -8 | -18 | 3 | 0 | 2 | · | ·
Cc1cccc(C(=O)NNC(=O)c2cc3cc4ccccc4nc3s2)c1 | 1 | 1 | 0 | 9 | 1 | 1 | · | ·
COc1ccccc1Nc1nc(-c2ccc3c(c2)NC(=O)CO3)cs1 | 1 | -11 | -3 | 0 | 2 | 12 | · | ·
Cc1ccc2nc(N(CCCN(C)C)C(=O)CCc3ccccc3)sc2c1 | 9 | -10 | 12 | -13 | 23* | 13 | 4 | 1
O=C(NC12CC3CC(CC(C3)C1)C2)c1ccccc1O | 2 | -21 | -7 | -9 | 24* | 3 | -1 | 2
Cc1c(-n2cc(C(=O)c3cc(F)ccc3O)cc(C#N)c2=O)c(=O)n(-c2ccccc2)n1C | 3 | -11 | -4 | 1 | 2 | 3 | · | ·
CN(Cc1ccco1)C(=O)Cn1nc(-c2ccc(Cl)cc2)ccc1=O | 0 | -6 | 4 | -11 | -1 | 3 | · | ·
COC(=O)C1=C(C)N(Cc2ccccc2)C(=NCc2ccccc2)N[C@H]1c1cccc(F)c1 | 9 | -10 | 24 | 0 | 20* | 15 | 9 | 5
O=S1(=O)NC(C2CC2c2ccccc2)CCO1 (stereo unspecified) | 1 | 2 | -2 | 4 | 2 | 2 | · | ·
CC(O)(C#CCN1CCOCC1)c1ccccc1 (stereo unspecified) | · | · | 6 | -2 | · | 0 | · | ·
CC(C)(C)c1ccc(C(=O)CCC(=O)OCC(=O)NCCc2ccc(S(N)(=O)=O)cc2)cc1 | 16 | -12 | 17 | -13 | 20* | 30 | 7 | 9
C=CCOC1COC2C(OCC=C)COC12 (stereo unspecified) | · | · | -2 | 3 | · | 1 | · | ·
Cc1c(O)c2c3c(cccc3c1O)C(=O)N(c1ccccc1)C2=O | 13 | -12 | 4 | -6 | 24* | 12 | 29* | 35*
CSc1nc(-c2ccccc2)c(-c2ccccc2)[nH]1 | 18 | -20 | 1 | 6 | 23* | -1 | -1 | 0
CCCC1(c2ccccc2)NC(=O)N(CC(=O)Nc2cc(C)ccc2OC)C1=O (stereo unspecified) | 7 | -12 | 1 | 2 | 24* | 14 | 10 | 4

From PubChem BioAssay
